Broadly, the EC50 is the concentration needed to bring the measured effect to its halfway point. High values mean a less potent agent, low ones a more potent agent. A word on the CC50: it is the concentration that lowers cell viability or growth by half.

Bounds are passed on as bounds.

The subject of assay [1] is MT4. Put plainly: Anti HIV-1 activity in human lymphocyte MT-4 cell line. The format is functional, cell-based. A digest of the protocol: (§1)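 Cells at 5 × 10^5/mL infected with HIV-1 (III_B, stocks from infected MT-4 supernatants) or HIV-2 (ROD) at 100 CCID50 per mL, then mixed with compound dilutions. Giant cell formation recorded microscopically at day 4 (CEM). Viable MT-4 cells counted by trypan blue at day 5. EC50 is the concentration giving 50% protection against viral cytopathicity. Mean of two to four independent experiments.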

Assay [2] concerns MT4. In words: cytotoxic activity in MT-4 cell line. Type of assay: functional. As to conditions: Homo sapiens. The method in brief: (§2)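 Mock-infected MT-4 or CEM cell cultures incubated with compound dilutions in the same format as the antiviral assay. CC50 is the concentration reducing viable cell number (MT-4, trypan blue, day 5) […] by 50%. Mean of two to four independent experiments.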

Assay [3] concerns CCRF-CEM. In words: Antiviral activity in HIV-2 infected CEM cells which are deficient in Thymidine Kinase. Type of assay: functional, cell-based. The settings on record: Homo sapiens. A digest of the protocol: as §1
Assay [4] has as its system CCRF-CEM. Put plainly: Anti HIV-2 activity in human lymphocyte CEM/0 cell line. The format is functional, cell-based. A digest of the protocol:
as §1

In assay [5] the test system is CCRF-CEM. Put plainly: cytotoxic activity in CEM/0 cell line. The format is functional. As to conditions: Homo sapiens. A digest of the protocol:
as §2

Assay [6] relates to CCRF-CEM. Put plainly: Anti HIV-1 activity in human lymphocyte CEM/0 cell line. The format is functional, cell-based. The method in brief: as §1
A short description of assay [7]: EC50 of HIV-2 in CEM/TK versus EC50 of HIV-2 in CEM/0. Type of assay: functional. A digest of the protocol:
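Ratio of the HIV-2 EC50 in thymidine kinase-deficient CEM/TK⁻ cells to the HIV-2 EC50 in CEM/O cells. Both values come from the cytopathicity-protection assay.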

The nature of assay [8]: Selective index is the ratio of cytotoxic concentration to effective concentration against MT-4 cell line. The format is functional, MT4. A digest of the protocol:
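Selectivity index for HIV-2 in MT-4 cells is the CC50 (mock-infected cultures, trypan blue viable count at day 5) divided by the EC50 (protection of infected cultures from HIV-2 cytopathicity).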

For assay [9], the system named is MT4. Put plainly: Anti HIV-2 activity in human lymphocyte MT-4 cell line. The format is functional, cell-based. A digest of the protocol: as §1

Turning to `CCc1ccc(OP(=O)(NC(C)C(=O)OC)OCC2OC(n3cc(C)c(=O)[nH]c3=O)CC2N=[N+]=[N-])cc1` (stereo not drawn), the EC50 in assay [1] is 68 nM; in [3], 8700 nM; in assay [4], 60 nM; in assay [6] it was 48 nM; in assay [9] it was 70 nM. Further, the CC50 in assay [2] was 11000 nM; in assay [5], 31700 nM. Also, in [7], the Ratio turned out to be 145. In addition, the Selectivity index in assay [8] came to 153.
In the case of `Cc1cn([C@H]2C[C@H](N=[N+]=[N-])[C@@H](CO)O2)c(=O)[nH]c1=O` [ZIDOVUDINE], the EC50 was 2 nM in [1], above 100000 nM in [3], 4 nM in [4] and 3 nM in [6]. Moreover, the results for the CC50 in assay [2] and in assay [5] were 6000 nM and above 500000 nM, respectively. Besides, the Ratio in assay [7] is above 28600. In addition, the Selectivity index in [8] is listed as 2000.
On to `COC(=O)C(C)NP(=O)(OCC1OC(n2cc(C)c(=O)[nH]c2=O)CC1N=[N+]=[N-])Oc1ccc(OC)cc1` (stereo not drawn), for which the EC50 in [1] was 71 nM; in assay [3] it was 9000 nM; in assay [4], 65 nM; in assay [6], 57 nM; in [9], 69 nM. The figures for the CC50 in assay [2] and in assay [5] were 182000 nM and 42600 nM, respectively. Besides, the Ratio in [7] came to 138. The Selectivity index in [8] was determined as 2638.
Regarding `COC(=O)[C@H](C)NP(=O)(OC[C@H]1O[C@@H](n2cc(C)c(=O)[nH]c2=O)C[C@@H]1N=[N+]=[N-])Oc1ccccc1` (stereo partly drawn), the EC50 was determined as 6 nM in assay [1]; 12000 nM in [3]; 70 nM in [4]; 55 nM in assay [6]; 7 nM in [9]. Further, the CC50 in assay [2] is above 50000 nM; in [5] it was 172000 nM. Also, the Ratio in [7] stood at 171. The Selectivity index in assay [8] is listed as above 5555.
As to `CCCc1ccc(OP(=O)(NC(C)C(=O)OC)OCC2OC(n3cc(C)c(=O)[nH]c3=O)CC2N=[N+]=[N-])cc1` (stereo not drawn), the EC50 amounted to 43 nM in [1]; 3000 nM in assay [3]; 51 nM in [4]; 41 nM in [6]; 45 nM in [9]. The results for the CC50 in assay [2] and in [5] were 28000 nM and 32700 nM, respectively. For the same molecule, in [7], the Ratio was 59. For the same molecule, the Selectivity index in assay [8] is 631.
Take `COC(=O)C(NP(=O)(OCC1OC(n2cc(C)c(=O)[nH]c2=O)CC1N=[N+]=[N-])Oc1ccccc1)C(C)C` (stereo not drawn): the EC50 was found to be 99 nM in [1]; 13000 nM in [3]; 210 nM in [4]; 140 nM in [6]; 87 nM in [9]. Moreover, the CC50 in assay [2] was 205000 nM; in [5] it was 123000 nM. Besides, in assay [7], the Ratio was determined as 62. Also, in assay [8], the Selectivity index amounted to 1891.
In the case of `CCCCCc1ccc(OP(=O)(NC(C)C(=O)OC)OCC2OC(n3cc(C)c(=O)[nH]c3=O)CC2N=[N+]=[N-])cc1` (stereo not drawn), the 50% effective concentration (EC50) amounted to 103 nM in [1]; 8000 nM in [3]; 60 nM in assay [4]; 51 nM in assay [6]; 74 nM in assay [9]. Further, the results for the CC50 in [2] and in [5] were 7000 nM and 9000 nM, respectively. The Ratio in [7] came out at 133. Besides, the Selectivity index in assay [8] came to 99.
Regarding `COC(=O)C(C)NP(=O)(OCC1OC(n2cc(C)c(=O)[nH]c2=O)CC1N=[N+]=[N-])Oc1ccc(F)cc1` (stereo not drawn), the EC50 in assay [1] was found to be 41 nM; in [3], 3000 nM; in assay [4] it was 65 nM; in assay [6], 48 nM; in [9], 54 nM. For the same molecule, the CC50 is 206000 nM in assay [2] and 128000 nM in [5]. Besides, the Ratio in assay [7] is 46. Also, in assay [8], the Selectivity index was found to be 3815.
Consider `COC(=O)C(Cc1ccccc1)NP(=O)(OCC1OC(n2cc(C)c(=O)[nH]c2=O)CC1N=[N+]=[N-])Oc1ccccc1` (stereo not drawn), for which the EC50 in [1] is 80 nM; in [3], 10000 nM; in assay [4], 160 nM; in assay [6], 97 nM; in [9], 110 nM. Moreover, the CC50 in assay [2] is 208000 nM; in [5], 161000 nM. The Ratio in assay [7] stood at 62. The Selectivity index in [8] is on record as 2356.
For the molecule `COC(=O)CNP(=O)(OCC1OC(n2cc(C)c(=O)[nH]c2=O)CC1N=[N+]=[N-])Oc1ccccc1` (stereo not drawn), the EC50 in assay [1] was 160 nM; in assay [3], above 100000 nM; in [4], 230 nM; in assay [6], 97 nM; in assay [9], 200 nM. Moreover, the half-maximal cytotoxic concentration (CC50) in assay [2] and in assay [5] was above 500000 nM throughout. Further, the Ratio in assay [7] is above 435. In addition, the Selectivity index in [8] is recorded as above 2500.
For the molecule `COC(=O)C(C)NP(=O)(OCC1OC(n2cc(C)c(=O)[nH]c2=O)CC1N=[N+]=[N-])Oc1ccc(C)cc1` (stereo not drawn), the EC50 in assay [1] stood at 51 nM; in [3], 7000 nM; in assay [4], 56 nM; in assay [6], 65 nM; in assay [9], 53 nM. Further, the CC50 in [2] came out at 27000 nM; in assay [5], 43000 nM. In addition, the Ratio in assay [7] was 125. For the same molecule, in assay [8], the Selectivity index is 509.

Values taken from ChEMBL document CHEMBL1126638, “Intracellular delivery of bioactive AZT nucleotides by aryl phosphate derivatives of AZT” (J Med Chem, 1993).
